The text below walks through data of ChEMBL document CHEMBL1799971, “Bivalent dopamine D2 receptor ligands: synthesis and binding properties” (J Med Chem, 2011).

Activity calls are given as the source filed them. No cut-off for these calls is given here.

The target in assay [1] is D(1A) dopamine receptor (Sus scrofa, UniProt P50130). Nature of the assay: Displacement of [3H]SCH23390 from D1 receptor from porcine cerebral cortex homogenates. Format: tissue-based. The method, boiled down: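 Porcine cerebral cortex homogenate membranes at 40–60 μg/mL protein (Lowry, BSA standard). Competition curves were fitted to a sigmoid by nonlinear regression, with log EC50 and Hill coefficient as free parameters.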

Assay [2] addresses T1, D(2) dopamine receptor (Homo sapiens, UniProt P14416). Put plainly: Displacement of [3H]spiperone from human D2short receptor expressed in CHO cells. Format: cell-based. In general terms: Loss of bound radioactivity is the signal in a displacement assay; it reports binding, not function.
The target in assay [3] is D(3) dopamine receptor (Homo sapiens, UniProt P35462). Put plainly: Displacement of [3H]spiperone from human D3 receptor expressed in CHO cells. Format: cell-based.
Assay [4] has as its target T2, D(4) dopamine receptor (Homo sapiens, UniProt P21917).
T2 sequence (P21917 whole entry): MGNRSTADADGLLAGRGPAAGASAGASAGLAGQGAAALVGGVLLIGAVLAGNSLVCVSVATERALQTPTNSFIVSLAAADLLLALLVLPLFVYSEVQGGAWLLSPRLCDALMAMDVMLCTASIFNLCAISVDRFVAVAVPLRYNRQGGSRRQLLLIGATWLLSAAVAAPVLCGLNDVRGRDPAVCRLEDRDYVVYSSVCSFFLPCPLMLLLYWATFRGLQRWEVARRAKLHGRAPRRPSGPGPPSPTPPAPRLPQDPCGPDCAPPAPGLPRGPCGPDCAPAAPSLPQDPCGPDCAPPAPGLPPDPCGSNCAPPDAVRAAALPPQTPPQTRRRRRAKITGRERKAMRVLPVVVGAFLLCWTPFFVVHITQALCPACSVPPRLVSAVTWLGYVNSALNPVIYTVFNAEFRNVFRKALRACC
Put plainly: Displacement of [3H]spiperone from human D4.4 receptor expressed in CHO cells. The class given is cell-based.

The species entered for assay [5] is Homo sapiens. Put plainly: Selectivity ratio of Ki for human D4.4 receptor to Ki for human D3 receptor.
The target in assay [6] is T1, D(2) dopamine receptor. Nature of the assay: Displacement of [3H]spiperone from human D2long receptor expressed in CHO cells.
Assay [7] has as its target T1, D(2) dopamine receptor. Nature of the assay: Displacement of [3H]spiperone from human D2short receptor expressed in CHO cells in presence of 100 mM sodium chloride. The class given is cell-based. The method, boiled down: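 Buffer was 50 mM Tris, 1.0 mM EDTA, 5.0 mM MgCl2, 100 μg/mL bacitracin and 5 μg/mL soybean trypsin inhibitor, pH 7.4, plus NaCl at a final 100 mM. Curves were fitted by sigmoidal nonlinear regression with a free Hill coefficient.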

Assay [8] concerns the target T1, D(2) dopamine receptor. Put plainly: Antagonist activity at human D2long receptor expressed in CHO10001 cells assessed as inhibition of agonist-stimulated [3H]thymidine incorporation into cells by mitogenesis assay. The class given is functional, cell-based. In general terms: Incorporation of labelled thymidine or its analogues reports DNA synthesis.
The target of assay [9] is T1, D(2) dopamine receptor. Put plainly: Displacement of [3H]spiperone from human D2 receptor expressed in CHO cells assessed as dissociation half life. The class given is cell-based.

Chain of D(1A) dopamine receptor (P50130 whole entry): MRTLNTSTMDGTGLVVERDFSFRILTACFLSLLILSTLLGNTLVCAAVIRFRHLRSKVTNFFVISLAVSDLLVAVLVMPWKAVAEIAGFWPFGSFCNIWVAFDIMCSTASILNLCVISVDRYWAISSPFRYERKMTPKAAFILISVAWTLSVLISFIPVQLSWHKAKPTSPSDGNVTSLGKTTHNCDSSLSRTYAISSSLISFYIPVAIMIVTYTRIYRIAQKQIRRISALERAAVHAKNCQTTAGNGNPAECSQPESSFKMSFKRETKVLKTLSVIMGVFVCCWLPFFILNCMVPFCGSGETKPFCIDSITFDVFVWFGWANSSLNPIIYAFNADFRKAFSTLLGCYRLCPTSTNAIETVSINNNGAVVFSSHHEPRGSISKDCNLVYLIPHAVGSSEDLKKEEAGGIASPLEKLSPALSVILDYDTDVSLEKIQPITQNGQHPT
T1 sequence (P14416 whole entry): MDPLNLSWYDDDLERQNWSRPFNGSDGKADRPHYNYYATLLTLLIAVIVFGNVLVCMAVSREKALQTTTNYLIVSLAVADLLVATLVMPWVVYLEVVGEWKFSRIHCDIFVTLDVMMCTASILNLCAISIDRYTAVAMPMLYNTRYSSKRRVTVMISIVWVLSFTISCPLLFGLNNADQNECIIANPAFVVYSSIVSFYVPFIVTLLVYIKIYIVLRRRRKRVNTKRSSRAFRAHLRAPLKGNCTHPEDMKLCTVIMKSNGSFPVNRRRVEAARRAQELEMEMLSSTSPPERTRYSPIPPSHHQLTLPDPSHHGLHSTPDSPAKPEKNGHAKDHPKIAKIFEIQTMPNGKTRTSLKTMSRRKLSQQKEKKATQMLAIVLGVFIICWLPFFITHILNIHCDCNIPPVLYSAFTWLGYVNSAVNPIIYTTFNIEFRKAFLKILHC
Chain of D(3) dopamine receptor (P35462 whole entry): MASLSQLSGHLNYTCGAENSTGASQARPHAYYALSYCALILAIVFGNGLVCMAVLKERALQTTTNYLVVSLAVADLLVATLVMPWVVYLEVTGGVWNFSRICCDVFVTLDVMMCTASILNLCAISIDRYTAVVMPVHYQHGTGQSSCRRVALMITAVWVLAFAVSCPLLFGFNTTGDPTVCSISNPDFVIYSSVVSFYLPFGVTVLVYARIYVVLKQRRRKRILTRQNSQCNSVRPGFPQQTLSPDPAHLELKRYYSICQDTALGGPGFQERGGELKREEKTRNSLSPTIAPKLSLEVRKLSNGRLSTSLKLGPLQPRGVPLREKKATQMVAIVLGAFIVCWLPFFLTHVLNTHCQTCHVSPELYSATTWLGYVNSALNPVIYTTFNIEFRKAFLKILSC

For the compound `COc1cc(CN2CCN(c3ccccc3OC)CC2)ccc1OCc1cn(CCCCCCCCn2cc(COc3ccc(CN4CCN(c5ccccc5OC)CC4)cc3OC)nn2)nn1`, the Ki in assay [1] amounted to 210 nM; in assay [2], 25 nM; in [3], 31 nM; in assay [4] it was 5.4 nM; in assay [6], 16 nM. The Ratio Ki in assay [5] is 5.

As to `COc1cc(CN2CCN(c3ccccc3OC)CC2)ccc1OCCCc1cn(CCCCCCCCn2cc(CCCOc3ccc(CN4CCN(C5CCCCC5)CC4)cc3OC)nn2)nn1`, the Ki is 480 nM in assay [1] and 19 nM in assay [4].

Consider `COc1cc(CN2CCN(c3ccccc3OC)CC2)ccc1OCCCc1cn(CCOCCOCCn2cc(CCCOc3ccc(CN4CCN(c5ccccc5OC)CC4)cc3OC)nn2)nn1`, for which the Ki in assay [1] is 220 nM; in [2] it was 3.7 nM; in [3] it was 61 nM; in assay [4], 12 nM; in [6], 2.8 nM.

Regarding `CCCc1cn(CCCCCCCCn2cc(CCCOc3ccc(CN4CCN(c5ccccc5OC)CC4)cc3OC)nn2)nn1`, the Ki in assay [1] was 400 nM; in assay [2], 32 nM; in [3] it was 230 nM; in assay [4], 14 nM; in assay [6] it was 36 nM.

On to `COc1cc(CN2CCN(c3ccccc3OC)CC2)ccc1OCc1cn(CCOCCOCCn2cc(COc3ccc(CN4CCN(c5ccccc5OC)CC4)cc3OC)nn2)nn1`, for which the inhibitory constant (Ki) in assay [1] was 390 nM; in assay [2], 3.4 nM; in assay [3], 36 nM; in assay [4], 6.8 nM; in [6], 3.3 nM.

For the compound `COc1cc(CN2CCN(c3ccccc3OC)CC2)ccc1OCCCCc1cn(CCCCCCCCCCn2cc(CCCCOc3ccc(CN4CCN(c5ccccc5OC)CC4)cc3OC)nn2)nn1`, the Ki in assay [1] amounted to 300 nM; in [2], 8.2 nM; in [3], 74 nM; in assay [4] it was 11 nM; in [6] it was 17 nM.

On to `CCCCn1cc(CCCCOc2ccc(CN3CCN(c4ccccc4OC)CC3)cc2OC)nn1`, for which the Ki was determined as 2500 nM in assay [1]; 67 nM in assay [2]; 590 nM in assay [3]; 13 nM in assay [4]; 52 nM in assay [6].

For `CCOCCn1cc(COc2ccc(CN3CCN(c4ccccc4OC)CC3)cc2OC)nn1`, the inhibition constant (Ki) in assay [1] came to 3800 nM; in assay [2] it was 100 nM; in assay [3], 440 nM; in assay [4], 8.4 nM; in [6], 68 nM.

Take `COc1cc(CN2CCN(c3ccccc3OC)CC2)ccc1OCCCc1cn(CCOCCOCCOCCn2cc(CCCOc3ccc(CN4CCN(c5ccccc5OC)CC4)cc3OC)nn2)nn1`: the Ki in assay [1] turned out to be 270 nM; in assay [2], 6.2 nM; in assay [3], 72 nM; in assay [4], 19 nM; in [6] it was 4.8 nM.

With `COc1cc(CN2CCN(c3ccccc3OC)CC2)ccc1OCCCc1cn(CCCCCCCCCCn2cc(CCCOc3ccc(CN4CCN(c5ccccc5OC)CC4)cc3OC)nn2)nn1`, the Ki in [1] amounted to 250 nM; in assay [2], 17 nM; in assay [3], 96 nM; in assay [4], 19 nM; in assay [6], 23 nM.

`CCCCn1cc(COc2ccc(CN3CCN(c4ccccc4OC)CC3)cc2OC)nn1`: the Ki in assay [1] was determined as 2300 nM; in assay [2] it was 70 nM; in assay [3], 320 nM; in assay [4] it was 3.3 nM; in assay [6], 63 nM. Further, the Ratio Ki in [5] is 80.

`CCCCn1cc(CCCOc2ccc(CN3CCN(c4ccccc4OC)CC3)cc2OC)nn1`: the Ki in assay [1] is 1500 nM; in [4], 7.2 nM; in assay [7], 35 nM. For the same compound, the inhibition entry in assay [8] is “Active”. In [5], the Ratio Ki was 80. Further, the T1/2 in assay [9] was found to be 2 h.

Take `COc1cc(CN2CCN(c3ccccc3OC)CC2)ccc1OCCCc1cn(CCCCCCCCn2cc(CCCOc3ccc(CN4CCN(c5ccccc5OC)CC4)cc3OC)nn2)nn1`: the results for the Ki in assay [1], in [4] and in assay [7] were 220 nM, 15 nM and 12 nM, respectively. Besides, the inhibition result in [8] is “Active”. The Ratio Ki in assay [5] was 5. Besides, the T1/2 in [9] worked out at 2.17 h.

Regarding `CCOCCn1cc(CCCOc2ccc(CN3CCN(c4ccccc4OC)CC3)cc2OC)nn1`, the Ki worked out at 870 nM in [1]; 16 nM in [2]; 250 nM in assay [3]; 6.4 nM in assay [4]; 18 nM in [6].

Regarding `COc1cc(CN2CCN(C)CC2)ccc1OCCCc1cn(CCCCCCCCn2cc(CCCOc3ccc(CN4CCN(c5ccccc5OC)CC4)cc3OC)nn2)nn1`, the Ki came out at 980 nM in assay [1] and 12 nM in assay [4].

Broadly, the Ki is a dissociation constant, usually derived from enzyme kinetics or from competition with a known ligand.
